Assay [1] addresses T1, 11-beta-hydroxysteroid dehydrogenase 1 (Homo sapiens, UniProt P28845). Nature of the assay: Inhibition of human recombinant 11-beta-HSD1 expressed in HEK293 cells at 10 uM. It counts as cell-based. Details: scale not given: the % may be the effect or the level left. The gist of the method: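 Lysates of HEK-293 cells expressing human 11β-HSD1; conversion of 200 nM tritiated cortisone with 500 µM NADPH, test compound at 10 µM; percent inhibition reported.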
Target sequence in this assay (P28845 whole entry, looked up): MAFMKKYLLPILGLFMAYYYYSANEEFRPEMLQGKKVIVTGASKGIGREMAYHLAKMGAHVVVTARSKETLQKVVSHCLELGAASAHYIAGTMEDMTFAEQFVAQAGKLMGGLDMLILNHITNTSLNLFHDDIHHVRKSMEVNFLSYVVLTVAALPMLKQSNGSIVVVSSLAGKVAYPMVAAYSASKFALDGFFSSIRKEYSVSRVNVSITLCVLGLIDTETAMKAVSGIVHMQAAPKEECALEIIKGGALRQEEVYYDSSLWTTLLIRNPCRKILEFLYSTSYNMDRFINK

Assay [2] deals with T1, 11-beta-hydroxysteroid dehydrogenase 1. Nature of the assay: Inhibition of human recombinant 11-beta-HSD1 transfected in intact HEK293 cells. Type of assay: cell-based. The essentials: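 HEK-293 cells cotransfected (calcium phosphate) with 11β-HSD1 and H6PDH plasmids, replated after 6 h at 30000 cells/well in steroid-free DMEM for 18 h. Inhibitor 50 nM–20 µM final with 200 nM radiolabeled cortisone, 90 min at 37 °C; stopped with excess unlabeled steroids in methanol, TLC, scintillation counting. Mean ± SD, at least four experiments.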
Target sequence in this assay (P28845 whole entry): as the sequence (P28845 whole entry, looked up) above

Assay [3] concerns the target T2, 11-beta-hydroxysteroid dehydrogenase type 2 (Homo sapiens, UniProt P80365).
T2 sequence (P80365 whole entry): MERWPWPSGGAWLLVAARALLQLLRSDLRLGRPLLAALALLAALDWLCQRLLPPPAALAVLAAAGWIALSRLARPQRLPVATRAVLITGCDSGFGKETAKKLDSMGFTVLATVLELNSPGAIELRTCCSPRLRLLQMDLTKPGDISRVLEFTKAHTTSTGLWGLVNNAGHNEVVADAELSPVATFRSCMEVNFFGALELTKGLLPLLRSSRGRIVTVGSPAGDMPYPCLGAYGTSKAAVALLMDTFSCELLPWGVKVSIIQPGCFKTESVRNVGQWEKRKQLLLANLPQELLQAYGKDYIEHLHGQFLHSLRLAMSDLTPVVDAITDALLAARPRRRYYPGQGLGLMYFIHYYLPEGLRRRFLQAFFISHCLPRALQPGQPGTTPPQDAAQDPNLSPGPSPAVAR
Nature of the assay: Inhibition of human recombinant 11betaHSD2 transfected in intact HEK293 cells. Type of assay: cell-based.

For another assay, the system named is HEK293. The assay can be described thus: Cytotoxicity against HEK293 cells upto 40 uM by MTT assay. It counts as functional, cell-based. The note with it: Homo sapiens. The essentials: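 HEK-293 cells on poly-D-lysine-coated wells exposed 4 h at 37 °C to 40 µM compound, then fresh medium with 0.5 mg/mL MTT; formazan dissolved in DMSO, absorbance A570 − A690. Controls: chloroform 1% v/v and NaOH 50 mM.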
On the technique in general: Tetrazolium assays rely on reduction of a dye to a coloured formazan, in cell work by metabolically active cells.

For assay [4], the target named is T3, 17-beta-hydroxysteroid dehydrogenase type 2 (Homo sapiens, UniProt P37059).
T3 sequence (P37059 whole entry): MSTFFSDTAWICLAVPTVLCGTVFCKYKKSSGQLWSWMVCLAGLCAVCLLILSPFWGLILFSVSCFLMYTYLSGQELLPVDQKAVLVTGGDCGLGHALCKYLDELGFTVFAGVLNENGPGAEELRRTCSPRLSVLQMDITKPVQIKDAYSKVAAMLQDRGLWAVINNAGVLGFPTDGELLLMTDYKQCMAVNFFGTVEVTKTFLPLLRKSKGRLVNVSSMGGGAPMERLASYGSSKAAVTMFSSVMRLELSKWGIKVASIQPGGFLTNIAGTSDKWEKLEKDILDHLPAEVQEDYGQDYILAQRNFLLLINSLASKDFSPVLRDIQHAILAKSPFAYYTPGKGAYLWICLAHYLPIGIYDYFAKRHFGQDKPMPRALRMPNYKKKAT
Nature of the assay: Inhibition of human recombinant 17-beta-HSD2 expressed in HEK293 cells. Type of assay: cell-based. The gist of the method: (§1)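 Lysates of HEK-293 cells expressing human recombinant enzyme; inhibitor 50 nM–30 µM final, DMSO ≤0.1%. 11β-HSD1: 200 nM [1,2,6,7-3H]cortisone, 500 µM NADPH. 17β-HSD1: 200 nM radiolabeled estrone, 500 µM NADPH. 17β-HSD2: 200 nM radiolabeled estradiol, 500 µM NADP+. IC50 by nonlinear regression, first-order kinetics; mean ± SD, at least four experiments.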

Assay [5] deals with Mineralocorticoid receptor (Homo sapiens) (UniProt P08235). Nature of the assay: Inhibition of MR-mediated transactivation of galactosidase reporter gene in HEK293 cells. For orientation: Reporter assays use an easily measured gene product as a stand-in for the process of interest.
In assay [6] the target is T4, 17-beta-hydroxysteroid dehydrogenase type 1 (Homo sapiens, UniProt P14061).
T4 sequence (P14061 whole entry): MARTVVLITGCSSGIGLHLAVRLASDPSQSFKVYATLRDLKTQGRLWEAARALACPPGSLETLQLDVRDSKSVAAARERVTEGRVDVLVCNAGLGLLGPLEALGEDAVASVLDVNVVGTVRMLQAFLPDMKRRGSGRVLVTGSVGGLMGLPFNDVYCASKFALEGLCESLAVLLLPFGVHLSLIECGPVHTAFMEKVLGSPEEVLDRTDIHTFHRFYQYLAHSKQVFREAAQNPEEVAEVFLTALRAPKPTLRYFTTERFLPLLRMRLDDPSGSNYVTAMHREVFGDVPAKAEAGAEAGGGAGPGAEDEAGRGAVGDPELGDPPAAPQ
The assay can be described thus: Inhibition of human recombinant 17betaHSD1 expressed in HEK293 cells. It counts as cell-based. The essentials:
as §1

The target in a further assay is T5, Glucocorticoid receptor (Homo sapiens, UniProt P04150).
T5 sequence (P04150 whole entry): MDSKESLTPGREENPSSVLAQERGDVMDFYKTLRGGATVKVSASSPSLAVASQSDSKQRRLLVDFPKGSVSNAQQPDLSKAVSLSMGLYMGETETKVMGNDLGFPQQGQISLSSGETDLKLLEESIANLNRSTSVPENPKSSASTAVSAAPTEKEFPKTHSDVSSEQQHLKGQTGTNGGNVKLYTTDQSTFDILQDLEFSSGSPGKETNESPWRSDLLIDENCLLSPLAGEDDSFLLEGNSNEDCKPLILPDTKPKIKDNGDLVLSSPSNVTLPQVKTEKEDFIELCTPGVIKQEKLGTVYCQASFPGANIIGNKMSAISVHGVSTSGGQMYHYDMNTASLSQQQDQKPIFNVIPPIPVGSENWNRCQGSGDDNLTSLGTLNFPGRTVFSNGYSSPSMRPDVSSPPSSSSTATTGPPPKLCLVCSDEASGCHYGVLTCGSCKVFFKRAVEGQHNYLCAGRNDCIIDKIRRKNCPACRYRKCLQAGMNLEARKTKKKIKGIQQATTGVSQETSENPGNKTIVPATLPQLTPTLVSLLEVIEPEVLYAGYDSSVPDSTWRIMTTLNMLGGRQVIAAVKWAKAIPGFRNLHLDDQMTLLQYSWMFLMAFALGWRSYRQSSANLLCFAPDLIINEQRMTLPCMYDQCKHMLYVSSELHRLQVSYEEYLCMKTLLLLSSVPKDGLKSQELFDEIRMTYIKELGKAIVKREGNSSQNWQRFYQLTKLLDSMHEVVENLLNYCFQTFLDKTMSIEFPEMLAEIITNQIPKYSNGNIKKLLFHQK
Nature of the assay: Inhibition of GR-mediated transactivation of galactosidase reporter gene in HEK293 cells in absence of 11betaHSD1. Type of assay: functional, cell-based. The gist of the method: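 HEK-293 cells transfected with pMMTV-LacZ, pCMV-LUC and GR plus empty pcDNA3 (no 11β-HSD1/H6PDH). After 6 h, washed into steroid-free medium, then 24 h with 100 nM cortisol and graded inhibitor. β-Galactosidase normalized to luciferase, as % of steroid-only control. Four independent experiments, means ± SD.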

The target in assay [7] is T6, Mineralocorticoid receptor (Homo sapiens, UniProt P08235).
T6 sequence (P08235 whole entry): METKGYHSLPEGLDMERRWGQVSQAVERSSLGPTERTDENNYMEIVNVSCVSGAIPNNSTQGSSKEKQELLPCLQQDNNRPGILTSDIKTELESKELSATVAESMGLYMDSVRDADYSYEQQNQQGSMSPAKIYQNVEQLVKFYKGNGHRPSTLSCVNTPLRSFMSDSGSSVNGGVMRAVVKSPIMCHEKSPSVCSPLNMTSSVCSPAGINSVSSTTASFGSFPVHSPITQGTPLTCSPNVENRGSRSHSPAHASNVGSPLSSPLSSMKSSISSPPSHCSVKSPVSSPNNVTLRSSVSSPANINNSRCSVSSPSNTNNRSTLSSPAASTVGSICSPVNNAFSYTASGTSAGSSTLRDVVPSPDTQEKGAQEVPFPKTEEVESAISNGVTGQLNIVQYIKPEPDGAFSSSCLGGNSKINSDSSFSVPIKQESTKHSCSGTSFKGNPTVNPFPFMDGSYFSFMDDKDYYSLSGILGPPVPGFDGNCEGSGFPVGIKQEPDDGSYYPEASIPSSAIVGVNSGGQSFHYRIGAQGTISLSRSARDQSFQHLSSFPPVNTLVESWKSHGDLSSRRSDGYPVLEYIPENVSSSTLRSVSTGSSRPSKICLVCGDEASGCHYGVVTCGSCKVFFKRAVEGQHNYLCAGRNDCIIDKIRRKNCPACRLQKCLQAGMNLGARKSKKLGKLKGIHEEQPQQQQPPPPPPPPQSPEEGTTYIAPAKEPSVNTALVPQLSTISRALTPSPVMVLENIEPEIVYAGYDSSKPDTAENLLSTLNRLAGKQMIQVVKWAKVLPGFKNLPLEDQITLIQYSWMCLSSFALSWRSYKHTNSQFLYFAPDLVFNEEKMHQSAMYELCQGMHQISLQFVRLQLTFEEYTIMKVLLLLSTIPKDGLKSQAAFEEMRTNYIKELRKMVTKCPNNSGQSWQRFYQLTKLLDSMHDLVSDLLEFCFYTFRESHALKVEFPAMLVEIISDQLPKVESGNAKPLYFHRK
Nature of the assay: Antagonist activity against MR. It counts as functional. The gist of the method: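 HEK-293 cells on poly-L-lysine-coated wells, transfected with pMMTV-LacZ reporter, pCMV-LUC control and MR expression vector plus empty pcDNA3. […] Four independent experiments, means ± SD.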

Assay [8] concerns the target T7, 11-beta-hydroxysteroid dehydrogenase 1 (Mus musculus, UniProt P50172). The assay can be described thus: Inhibition of 11-beta-HSD1-dependent cortisone conversion to cortisol in mouse intact C2C12 cells. It counts as functional, cell-based. The essentials: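 Differentiation: confluent C2C12 myoblasts kept 7 days in DMEM with 2% horse serum to form myotubes. Day-7 myotubes incubated 1 h at 37 °C with 200 nM radiolabeled cortisone and varying inhibitor (formation linear over 15–60 min). Steroids extracted from medium with ethyl acetate, separated by TLC, conversion by scintillation counting.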

In assay [9] the target is T7, 11-beta-hydroxysteroid dehydrogenase 1. The assay can be described thus: Inhibition of 11-beta-HSD1-dependent cortisone conversion to cortisol in mouse intact 3T3 L1 cells. It counts as functional, cell-based. The essentials:
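3T3-L1 preadipocytes grown to confluence, held 48 h, differentiated 48 h (0.25 mM IBMX, 0.5 µM dexamethasone, 1 µg/mL insulin), then insulin medium 72 h, then insulin-free. Adipocytes incubated 45 min at 37 °C with 200 nM radiolabeled cortisone plus inhibitor at various concentrations. Medium steroids extracted, separated by TLC, scintillation counted.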

The values that follow come from ChEMBL document CHEMBL1148531, “The discovery of new 11beta-hydroxysteroid dehydrogenase type 1 inhibitors by common feature pharmacophore modeling and virtual screening” (J Med Chem, 2006).

Calls of active or inactive are those of the source. The rule behind the calls is not given here.

T7 sequence (P50172 whole entry): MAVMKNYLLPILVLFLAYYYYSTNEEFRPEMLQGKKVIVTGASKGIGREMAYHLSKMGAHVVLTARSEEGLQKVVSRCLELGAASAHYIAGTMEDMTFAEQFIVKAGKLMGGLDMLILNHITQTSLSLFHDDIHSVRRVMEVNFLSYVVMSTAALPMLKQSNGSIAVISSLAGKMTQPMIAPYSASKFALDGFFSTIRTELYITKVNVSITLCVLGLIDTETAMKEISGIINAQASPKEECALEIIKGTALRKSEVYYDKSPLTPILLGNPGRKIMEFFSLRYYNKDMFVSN

In the case of `COC(=O)[C@@]1(C)CC[C@]2(C)CC[C@]3(C)C(=CC(=O)[C@@H]4[C@@]5(C)CC[C@H](Oc6ccccc6C(=O)O)C(C)(C)[C@@H]5CC[C@]43C)[C@@H]2C1`, the Activity in [1] is more than 70%; in the assay on HEK293, “Not toxic”. Moreover, the IC50 (in general, the concentration needed to halve the response being measured) in assay [2] amounted to 3.84 µM; in assay [3] it was 48 µM; in assay [4] it was 10.3 µM.
As for `C[C@]12CCC(=O)C=C1CC[C@@H]1[C@@H]2C(=O)C[C@@]2(C)[C@H]1CC[C@]2(O)C(=O)CO`, the result in [5] was inactive.
In the case of `CC(=O)O[C@H]1CC[C@]2(C)[C@H]3C(=O)C=C4[C@@H]5C[C@@](C)(C(=O)O)CC[C@]5(C)CC[C@@]4(C)[C@]3(C)CC[C@H]2C1(C)C` [ACETOXOLONE], the Activity is more than 70% in [1] and “Not toxic” in the assay on HEK293. Also, the half-maximal inhibitory concentration (IC50) is 18.8 µM in assay [6] and 3.78 µM in [4].
Take `C[C@H]1C[C@@]2(C)CC[C@](C)(C(=O)N[C@H](Cc3ccccc3)C(=O)O)C[C@@]2(C)C2=CC(=O)[C@@H]3[C@@]4(C)CC[C@H](O)C(C)(C)[C@@H]4CC[C@@]3(C)[C@@]21C`: the Activity in [1] was more than 70%; in the assay with HEK293, “Not toxic”. In addition, the values for the half-inhibitory concentration (IC50) in assay [6] and in assay [4] were more than 30 µM and 23.6 µM, respectively.
`CC1(C)[C@@H](N)CC[C@]2(C)[C@H]3C(=O)C=C4[C@@H]5C[C@@](C)(C(=O)O)CC[C@]5(C)CC[C@@]4(C)[C@]3(C)CC[C@@H]12`: the Activity in assay [1] was more than 70%; with HEK293 it was “Not toxic”. In addition, the IC50 in assay [6] was more than 30 µM; in assay [2], 1.02 µM; in assay [3] it was 6.04 µM.
On to `CC(=O)OC1CC[C@]2(C)C3=C(C(=O)C[C@H]2C1(C)C)[C@]1(C)CCC(C(C)CCC(=O)O)[C@@]1(C)CC3=O` (some centres undefined), for which the values for the Activity (in assay [1]; with HEK293) were more than 70% and “Not toxic”, respectively. The half-inhibitory concentration (IC50) came out at 11.8 µM against Glucocorticoid receptor and 21 µM in assay [7].
Take `COc1ccc(CCNC(=O)C23CCC(C)(C(=O)C2=O)C3(C)C)cc1OC` (centres undefined): the Activity in assay [1] is more than 70%; with HEK293, “Not toxic”. Besides, the IC50 in assay [6] is 20.2 µM; in assay [2] it was 5.21 µM; in assay [8], 4.17 µM; in assay [9], 3.9 µM.
